Experimental data: ChEMBL document CHEMBL1152423, “Development of N-[11C]methylamino 4-hydroxy-2(1H)-quinolone derivatives as PET radioligands for the glycine-binding site of NMDA receptors” (Bioorg Med Chem, 2009)
Active and inactive are the calls of the source. The rule behind the calls is not given here.

How the values were obtained:
Glutamate NMDA receptor [1] = test: Displacement of [3H]MDL-105519 from glycine binding site of NMDA receptor in rat cortical membrane by liquid scintillation counting; format: cell membranes
Outline: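 Washed rat cortical membranes in 50 mM Tris–HCl (pH 8.0) were incubated 45 min at 4 °C with [3H]MDL-105,519 (2 nM) plus buffer or displacer. Nonspecific binding was defined with excess unlabeled glycine. Samples were filtered on GF/B, washed three times with ice-cold buffer, and counted by liquid scintillation. Ki came from three determinations, each in triplicate.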

Blood [2] = test: Biodistribution in ddY mouse blood assessed per gram of tissue at 7.4 MBq, iv after 1 min by gamma counting; format: ADME, organism-based; conditions: in vivo
Outline: (§1)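 ddY mice (35–45 g) received about 7.4 MBq of [11C]radioligand in 0.2 ml into the tail vein and were decapitated at 1 or 30 min. Blood, cerebrum and cerebellum were gamma-counted with decay correction and expressed as % injected dose/g; tissue/blood ratios were derived. n=3 or 5.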

[3] = Biodistribution in ddY mouse cerebrum assessed per gram of tissue at 7.4 MBq, iv after 1 min by gamma counting; format: ADME, organism-based; conditions: in vivo; outline: as §1
Cerebellum [4] = test: Biodistribution in ddY mouse cerebellum assessed per gram of tissue at 7.4 MBq, iv after 1 min by gamma counting; format: ADME, organism-based; conditions: in vivo; outline: as §1
Blood [5] = test: Biodistribution in ddY mouse blood assessed per gram of tissue at 7.4 MBq, iv after 30 mins by gamma counting; format: ADME, organism-based; conditions: in vivo, 0.5 h; outline: as §1
[6] = Biodistribution in ddY mouse cerebrum assessed per gram of tissue at 7.4 MBq, iv after 30 mins by gamma counting; format: ADME, organism-based; conditions: in vivo, 0.5 h; outline: as §1
Cerebellum [7] = test: Biodistribution in ddY mouse cerebellum assessed per gram of tissue at 7.4 MBq, iv after 30 mins by gamma counting; format: ADME, organism-based; conditions: in vivo, 0.5 h; outline: as §1
[8] = Ratio of drug level in cerebrum to blood of ddY mouse at 7.4 MBq, iv after 1 min; format: ADME, organism-based; outline: as §1
[9] = Ratio of drug level in cerebellum to blood of ddY mouse at 7.4 MBq, iv after 1 min; format: ADME, organism-based; outline: as §1
[10] = Ratio of drug level in cerebrum to blood of ddY mouse at 7.4 MBq, iv after 30 mins; format: ADME, organism-based; outline: as §1
[11] = Ratio of drug level in cerebellum to blood of ddY mouse at 7.4 MBq, iv after 30 mins; format: ADME, organism-based; outline: as §1
[12] = biological target: T1, Glutamate NMDA receptor (Rattus norvegicus) (UniProt P35439+Q00959+Q00960+Q00961+Q62645+Q8VHN2+Q9R1M7); test: Binding affinity to glycine binding site of NMDA receptor in hippocampus of rat brain by autoradiography; format: tissue-based; conditions: tested as the 11C-labelled form
Outline: (§2)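 Rat brain sagittal sections were preincubated 30 min at 25 °C in 50 mM Tris–HCl (pH 7.4), then incubated 30 min at 25 °C with the [11C]radioligand (1.59–2.13 nM). Sections were rinsed twice for 3 min in cold buffer, dipped in cold water, dried, and exposed to imaging plates for 60 min. Nonspecific binding was taken with the corresponding unlabeled ligand; specific binding is given per region.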

[13] = biological target: T1, Glutamate NMDA receptor (Rattus norvegicus); test: Binding affinity to glycine binding site of NMDA receptor in cerebral cortex of rat brain by autoradiography; format: tissue-based; conditions: tested as the 11C-labelled form; outline: as §2
[14] = biological target: T1, Glutamate NMDA receptor (Rattus norvegicus); test: Binding affinity to glycine binding site of NMDA receptor in thalamus of rat brain by autoradiography; format: tissue-based; conditions: tested as the 11C-labelled form; outline: as §2
[15] = biological target: T1, Glutamate NMDA receptor (Rattus norvegicus); test: Binding affinity to glycine binding site of NMDA receptor in striatum of rat brain by autoradiography; format: tissue-based; conditions: tested as the 11C-labelled form; outline: as §2
[16] = biological target: T1, Glutamate NMDA receptor (Rattus norvegicus); test: Binding affinity to glycine binding site of NMDA receptor in cerebellum of rat brain by autoradiography; format: tissue-based; conditions: tested as the 11C-labelled form; outline: as §2
[17] = biological target: T1, Glutamate NMDA receptor (Rattus norvegicus); test: Binding affinity to glycine binding site of NMDA receptor in hippocampus of rat brain by autoradiography in presence of glycine; format: tissue-based; conditions: tested as the 11C-labelled form
Outline: (§3)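 Hippocampal binding on rat brain slices: 30 min at 25 °C in 50 mM Tris–HCl (pH 7.4) with [11C]radioligand (1.59–2.13 nM), with or without a glycine-site drug (agonists at 1 mM). Slices were rinsed, dried and exposed to imaging plates for 60 min. PSL with drug was divided by PSL without drug to give % total binding, averaged over at least triplicate sections from three animals.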

[18] = biological target: T1, Glutamate NMDA receptor (Rattus norvegicus); test: Binding affinity to glycine binding site of NMDA receptor in hippocampus of rat brain by autoradiography in presence of glycine-site agonist D-serine; format: tissue-based; conditions: tested as the 11C-labelled form; outline: as §3
[19] = biological target: T1, Glutamate NMDA receptor (Rattus norvegicus); test: Binding affinity to glycine binding site of NMDA receptor in hippocampus of rat brain by autoradiography in presence of glycine-site antagonist L-703717; format: tissue-based; conditions: tested as the 11C-labelled form; outline: as §3
[20] = biological target: T1, Glutamate NMDA receptor (Rattus norvegicus); test: Binding affinity to glycine binding site of NMDA receptor in hippocampus of rat brain by autoradiography in presence of glycine-site antagonist methoxy-MDL-104653; format: tissue-based; conditions: tested as the 11C-labelled form; outline: as §3
[21] = biological target: T1, Glutamate NMDA receptor (Rattus norvegicus); test: Binding affinity to glycine binding site of NMDA receptor in hippocampus of rat brain by autoradiography in presence of glycine-site antagonist MDL-105519; format: tissue-based; conditions: tested as the 11C-labelled form; outline: as §3
[22] = Metabolic stability in ddY mouse brain at 7.4 MBq, iv after 30 mins by radio-TLC analysis; format: ADME, organism-based; conditions: 40 MBq, in the assay text read “40 MBq” for “7.4 MBq”, read-out: Activity
Outline: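 Mice received [11C]radioligand (40 MBq) iv and were killed at 30 min. Whole brain was homogenized in ice-cold MeOH and centrifuged at 10,000 rpm for 1 min at 4 °C. Extracts were analysed by radio-TLC using CHCl3/CH3CN 3:1, CHCl3/MeOH 9:1, or CH3CN as mobile phase; intact parent fraction was recorded.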

[23] = Metabolic stability in ddY mouse blood at 7.4 MBq, iv after 30 mins by radio-TLC analysis; format: ADME, organism-based; conditions: 40 MBq, in the assay text read “40 MBq” for “7.4 MBq”, read-out: Activity
Blood [24] = test: Biodistribution in ddY mouse blood assessed per gram of tissue at 40 MBq, iv after 30 mins by gamma counting in presence of 5-ethyl-7-chloro-4-hydroxy-3-(3-[11C]methylaminophenyl)-2(1H)-quinolone; format: ADME, organism-based; conditions: in vivo, 0.5 h
Outline: (§4)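 Blocking study: [11C]radioligand was mixed with unlabeled ligand (2 mg/kg) and injected iv into ddY mice. Animals were killed at 30 min; blood, cerebrum and cerebellum were gamma-counted and expressed as % dose/g and tissue/blood ratios. Comparison with controls used the Mann–Whitney U-test.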

[25] = Biodistribution in ddY mouse cerebrum assessed per gram of tissue at 40 MBq, iv after 30 mins by gamma counting in presence of 5-ethyl-7-chloro-4-hydroxy-3-(3-[11C]methylaminophenyl)-2(1H)-quinolone; format: ADME, organism-based; conditions: in vivo, 0.5 h, in the assay text read “7.4 MBq” for “40 MBq”; outline: as §4
Cerebellum [26] = test: Biodistribution in ddY mouse cerebellum assessed per gram of tissue at 40 MBq, iv after 30 mins by gamma counting in presence of 5-ethyl-7-chloro-4-hydroxy-3-(3-[11C]methylaminophenyl)-2(1H)-quinolone; format: ADME, organism-based; conditions: in vivo, 0.5 h, in the assay text read “7.4 MBq” for “40 MBq”; outline: as §4
[27] = Ratio of drug level in cerebrum to blood of ddY mouse at 40 MBq, iv after 30 mins in presence of 5-ethyl-7-chloro-4-hydroxy-3-(3-[11C]methylaminophenyl)-2(1H)-quinolone; format: ADME, organism-based; conditions: in vivo, 0.5 h, in the assay text read “7.4 MBq” for “40 MBq”; outline: as §4
[28] = Ratio of drug level in cerebellum to blood of ddY mouse at 40 MBq, iv after 30 mins in presence of 5-ethyl-7-chloro-4-hydroxy-3-(3-[11C]methylaminophenyl)-2(1H)-quinolone; format: ADME, organism-based; conditions: in vivo, 0.5 h, in the assay text read “7.4 MBq” for “40 MBq”; outline: as §4
[29] = Plasma protein binding in rat at 0.67 to 0.89 […] after 30 mins by ultrafiltration; format: ADME, cell-free; conditions: read-out: PPB (converted)
Outline: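 Rat serum was diluted 10-fold in 66 mM phosphate buffer (pH 7.4) containing [11C]radioligand (0.67–0.89 MBq) and incubated 30 min at 30 °C. It was then ultrafiltered by centrifugation at 2000 rpm for 15 min. Radioactivity in whole plasma and in filtrate was counted to give % bound (mean, n=3).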

Glutamate NMDA receptor [30] = test: Binding affinity to glycine binding site of NMDA receptor in rat brain; format: tissue-based
[31] = n-Octanol-sodium phosphate buffer partition coefficient, log D at pH 7.4 after 15 mins by shake-flask method; format: physicochemical
Outline: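 Compound (1–2 mg) was shaken 15 min at ambient temperature in n-octanol and 10 mM phosphate buffer (pH 7.4). The mixture was centrifuged at 2500 rpm for 5 min, and both layers were analysed by HPLC (n=3).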

For `CN(C)c1ccc(Cc2cccc(-c3c(O)c4ccc(Cl)cc4[nH]c3=O)c2)cc1`, the Ki (Glutamate NMDA receptor [1]) was 22.2 nM.
In the case of `CCc1cc(Cl)cc2[nH]c(=O)c(-c3cccc(N(C)C)c3)c(O)c12`, the Ki (Glutamate NMDA receptor [1]) is reported as 34.3 nM.
Molecule `COc1cccc(-c2c(O)c3c(N(C)C)cc(Cl)cc3[nH]c2=O)c1` has a Ki (Glutamate NMDA receptor [1]) of 566 nM.
Work on `CCc1cc(Cl)cc2[nH]c(=O)c(-c3cccc(O[11CH3])c3)c(O)c12` yielded a Drug uptake (Blood [2]) of 29.16 %ID, a Drug uptake [3] of 0.5 %ID and a Drug uptake (Cerebellum [4]) of 0.72 %ID. For the same molecule, the Drug uptake (Blood [5]) was 10.66 %ID/g, the Drug uptake [6] was 0.32 %ID/g and the Drug uptake (Cerebellum [7]) was 0.44 %ID/g. For the same molecule, the Kp at 1 min [8] was 0.018, the Kp at 1 min [9] was 0.026 and the Kp at 0.5 h [10] was 0.03. For the same molecule, the Kp at 0.5 h [11] was 0.042.
For `CCc1cc(Cl)cc2[nH]c(=O)c(-c3cccc(NC)c3)c(O)c12`, the Ki (Glutamate NMDA receptor [1]) was 11.8 nM, the Activity [12] was 89% and the Activity [13] was “Active”. The Activity [14] was “Active”, the Activity [15] was “Active” and the Activity [16] was 75%. The Activity [17] was 59%, the Activity [18] was 59% and the Activity [19] was 64%. It also gave an Activity [20] of 64% and an Activity [21] of 64%.
`CCc1cc(Cl)cc2[nH]c(=O)c(-c3cccc(N[11CH3])c3)c(O)c12` gave a Drug uptake (Blood [2]) of 20.91 %ID, a Drug uptake [3] of 0.47 %ID and a Drug uptake (Cerebellum [4]) of 0.87 %ID. For the same molecule, the Drug uptake (Blood [5]) was 9.08 %ID/g, the Drug uptake [6] was 0.38 %ID/g and the Drug uptake (Cerebellum [7]) was 0.53 %ID/g. For the same molecule, the Kp at 1 min [8] was 0.022, the Kp at 1 min [9] was 0.042 and the Kp at 0.5 h [10] was 0.042. For the same molecule, the Kp at 0.5 h [11] was 0.058, the remaining at 0.5 h [22] was 70% and the remaining at 0.5 h [23] was 93%. It also gave a Drug uptake (Blood [24]) of 7.77 %ID, a Drug uptake [25] of 0.34 %ID and a Drug uptake (Cerebellum [26]) of 0.34 %ID. For the same molecule, the Ratio [27] was 0.044, the Ratio [28] was 0.044 and the fraction unbound at 0.5 h [29] was 0.29.
In the case of `COc1cccc(-c2c(O)nc3cc(Cl)ccc3c2O)c1`, the Ki (Glutamate NMDA receptor [30]) is reported as 167 nM.
With `COc1ccc(Cc2cccc(-c3c(O)c4ccc(Cl)cc4[nH]c3=O)c2)cc1` the Ki (Glutamate NMDA receptor [1]) was 5.12 nM, the logD at 0.25 h [31] was 3.47 and the fraction unbound at 0.5 h [29] was 0.06.
